Screening results as filed in PubChem.
MrgX1 agonist = human MrgX1 receptor agonism, primary screen | Q96LB2 | MrgX1-HEK293 cells, Fluo-4 calcium fluorescence, agonist mode; stronger effect = higher value | B-score at 10 µM | 0.44% of 310,000 active | AID 588627;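 active = calcium response B-score plate-corrected fluorescence ratio at least 3 library SD, with starting fluorescence B-score inside 5 SD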
Target sequence (Q96LB2 whole entry, looked up): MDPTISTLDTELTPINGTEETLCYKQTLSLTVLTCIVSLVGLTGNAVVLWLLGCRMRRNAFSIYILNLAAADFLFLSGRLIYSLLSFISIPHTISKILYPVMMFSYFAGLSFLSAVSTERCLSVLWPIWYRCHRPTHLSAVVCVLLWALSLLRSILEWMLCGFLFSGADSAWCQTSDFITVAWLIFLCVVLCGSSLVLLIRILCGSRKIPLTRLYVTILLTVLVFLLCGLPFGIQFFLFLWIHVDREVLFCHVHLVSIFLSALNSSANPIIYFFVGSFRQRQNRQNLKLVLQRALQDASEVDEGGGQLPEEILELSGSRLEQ
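Test system: Stable human MrgX1 HEK293 cell line | Schedule: Overnight plating before 1 h dye loading | Read-out basis: Baseline-normalised fluorescence change ratio, B-scored | Detection: Kinetic calcium dye fluorescence, Fluo-4 NW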
RGS4 inh = inhibitors of human RGS4; P49798; HEK293 M3R/RGS4 inducible, Fluo-4 calcium flux; stronger effect = higher value; triggered by carbachol at its EC20; B-score at 10 µM; 0.45% of 310,000 active; AID 463165;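 active = B-score, a plate-corrected calcium signal, over three deviations above library mean, with baseline fluorescence within five deviations of library mean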;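 also: RGS4 expression induced by doxycycline in cells with stable M3 receptor; B-score is computed from the integrated fluorescence ratio over baseline after carbachol; higher B-score means a larger calcium signal and so more RGS4 inhibition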
Target sequence (P49798 whole entry, looked up): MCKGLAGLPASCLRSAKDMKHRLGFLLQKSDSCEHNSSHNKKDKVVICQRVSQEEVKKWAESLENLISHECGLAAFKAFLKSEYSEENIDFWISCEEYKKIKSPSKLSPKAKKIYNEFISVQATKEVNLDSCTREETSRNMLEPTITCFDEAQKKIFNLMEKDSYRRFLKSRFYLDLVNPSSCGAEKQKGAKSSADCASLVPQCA
MrgX1 antagonist = antagonists of human MrgX1 receptor. B-score at 10 µM. Q96LB2. MRGX1-HEK293 calcium flux, Fluo-4, BAM8-22 antagonism; stronger effect = lower value. 1.3% of 310,000 active. AID 588676;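 active = calcium-response B-score plate-corrected more than 3 library SD below zero, starting fluorescence within 5 deviations, no agonist response on first addition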;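 also: peak minus trough fluorescence over baseline after final BAM8-22 challenge near maximal dose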
MrgX1 PAM = human MrgX1 positive allosteric modulation, primary screen; AID 588675; Q96LB2; B-score at 10 µM; 0.63% of 310,000 active; MrgX1-HEK293, Fluo-4 calcium flux, FDSS; stronger effect = higher value;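 active = plate-corrected calcium response at least 3 library SD above typical, normal starting fluorescence, not activating the receptor alone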;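 also: compound read alongside a low EC10 to EC30 dose of BAM8-22 agonist; peak minus trough fluorescence over baseline measured at the second addition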
RGS4 pot = RGS4 potentiation or activation; 0.92% of 310,000 active; HEK293 M3R/inducible RGS4, carbachol calcium flux Fluo4; stronger effect = lower value; B-score at 10 µM;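 active = B-score of the integrated calcium signal more than 4 SD below the library mean, with starting fluorescence not abnormally high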;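 also: negative B-score means reduced calcium response which marks RGS4 activation or potentiation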
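Assay system: Inducible-RGS4 HEK293 cells carrying M3 receptor | Schedule: Compound preincubation 20 min at room temperature before agonist | Signal: Kinetic calcium fluorescence imaging with Fluo4-AM dye, 2 µM | Read-out basis: B score from integrated fluorescence ratio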
MrgX1 allo conf = confirmation of human MrgX1 receptor positive allosteric modulators; 13% of 1,200 active; activation (ratio percentage), % at 10 µM; MrgX1-HEK293, Fluo-4 calcium fluorescence, FDSS; shares compounds with MrgX1 PAM;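 active = ratio at least 3 SD above the weak peptide control, stable starting fluorescence, no direct agonism earlier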;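 also: compound followed by low BAM8-22 agonist challenge near EC20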
MrgX1 antag conf = human MrgX1 receptor antagonism, re-confirmation screen | shares compounds with MrgX1 antagonist | MrgX1-HEK293, BAM8-22 calcium flux, Fluo-4; stronger effect = lower value | remaining BAM8-22 calcium response % of control (stronger effect = lower value), % at 10 µM | 19% of 2,300 active;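 active = remaining agonist calcium response no higher than 100% minus 3 SD of agonist-only control wells, with starting fluorescence near control levels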;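 also: agonist BAM8-22 given at a near maximal EC90 to ECmax level; peak minus minimum fluorescence divided by baseline after agonist addition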
HEK293 Ca flux = counter-screen for MrgX1 antagonists: effect in parental HEK293 cells. shares compounds with MrgX1 antagonist. Fluo-4 calcium fluorescence, FDSS. fluorescence ratio F(max-min)/F0 at 10 µM. 2% of 4,000 active. AID 624111;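 active = duplicate-averaged calcium fluorescence ratio at least three times the standard deviation of buffer wells, a nonspecific response in parental cells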
HEK293 Ca counter = counter-screen for MrgX1 allosteric activators: effect in parental HEK293 cells; shares compounds with MrgX1 antagonist; fluorescence ratio F(max-min)/F0 at 10 µM; parental HEK293 calcium flux, Fluo-4 fluorescence ratio; stronger effect = higher value; 0.4% of 4,000 active;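 active = calcium fluorescence ratio, averaged over duplicates, at least 3 SD of the buffer-well ratio, meaning a nonspecific response in receptor-free cells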;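 also: untransfected parental HEK293 lacking MrgX1 used as counterscreen for MrgX1 allosteric activators; fluorescence change taken during the second addition on a kinetic imager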
HEK293 Ca cntr2 = counter-screen for MrgX1 activators: effect in parental HEK293 cells; fluorescence ratio F(max-min)/F0 at 10 µM; 8.7% of 4,000 active; shares compounds with MrgX1 antagonist; AID 624115; Fluo-4 calcium fluorescence (FDSS); stronger effect = higher value;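 active = calcium fluorescence ratio at least three times the spread of buffer wells, meaning a non-specific response in parental cells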
Starred values were filed as active, the others as inactive; i = inactive; · = not tested or not shown. Compounds with a hit are over-represented: about 3.5% of the library has one in this group of screens.

SMILES | MrgX1 agonist | RGS4 inh | MrgX1 antagonist | MrgX1 PAM | RGS4 pot | MrgX1 allo conf | HEK293 Ca flux | HEK293 Ca counter | HEK293 Ca cntr2 | others
N#C/C(=C\c1c(N2CCN(c3ccccc3)CC2)nc2ccccn2c1=O)C(N)=O | i | i | i | i | i | · | · | · | ·
CCOC(=O)c1sc(Nc2ccccc2Cl)nc1C | i | i | i | 13* | i | i | i | i | i
N#CCC(=O)N/N=C\c1cccc(OC/C=C/c2ccccc2)c1 | i | i | i | i | i | · | · | · | ·
COc1ccc(CCNS(=O)(=O)c2ccc3c(c2)NC(=O)CO3)cc1OC | i | i | i | 33* | i | i | i | i | i
COc1ccc(NC(=O)CN(C)CC(=O)NCC(=O)Nc2ccc(F)cc2)cc1 | i | i | i | i | i | · | · | · | ·
O=C(NCc1ccccc1)C12CC3CC(CC(C3)C1)C2 | i | i | i | i | i | · | · | · | ·
CC(=Nc1ccc(O)cc1)c1sc2ccccc2c1O | i | i | i | 39* | i | i | i | i | i
CCN1CCN(CC(=O)Nc2ccc(Cl)c(Cl)c2)C(=O)C1=O | i | i | i | 7.7* | i | i | i | i | i
O=C(Nc1ccnn1C1CCN(C(=O)c2ccc(F)c(Cl)c2)CC1)C1CC1 | i | i | i | i | i | · | · | · | ·
CCc1ccc(N(CC(=O)Nc2ccc(OC)cc2OC)S(C)(=O)=O)cc1 | i | i | i | 15* | i | i | i | i | i
O=C(Oc1ccc2ccc(O)cc2c1)c1ccccc1Cl | i | i | i | i | i | · | · | · | ·
O=S(=O)(c1ccccc1Br)N1CCN(c2ncccn2)CC1 | i | i | i | 6.7* | i | i | i | i | i
Cc1ccc(C2=CC(c3ccccc3)n3ncnc3N2)cc1 (centres undefined) | i | i | i | i | i | · | · | · | ·
CC(=O)Nc1cc(-c2ccc(F)cc2)[nH]n1 | i | i | i | i | i | · | · | · | ·
CN(C)C(=O)c1cn(-c2ccccc2)nc1-c1cc2ccccc2o1 | i | i | i | 8* | i | i | i | i | i
Cc1ccc2c(c1)C(=O)C(=O)N2CC(=O)Nc1ccccc1NC(=O)c1ccccn1 | i | i | i | 15* | i | i | i | i | i
COC(=O)c1cc(-c2ccc(C)o2)nc2ccccc12 | i | i | i | i | i | · | · | · | ·
COC(=O)c1ccccc1NC(=O)Cn1cc2c(n1)CCC(C)C2 (centres undefined) | i | i | i | 23* | i | i | i | i | i
CC(=O)c1c(-c2ccc(C)cc2)nc2c3ccccc3ccn12 | i | i | i | 6.8* | i | 16%* | i | i | i
CC1CCCC(C)N1C(=O)c1cc(-c2ccc3c(c2)OCO3)on1 (centres undefined) | i | i | i | 11* | i | i | i | i | i
CCOCC(=O)Nc1ccc(S(=O)(=O)NCC2CCCO2)cc1 (centres undefined) | i | i | i | 11* | i | i | i | i | i
Cc1ccc(N=Cc2sc(O)c3ccccc23)cc1 | i | i | -6.9* | 7* | i | i | i | i | i | MrgX1 antag conf=75%*
Cc1ccc(Oc2ncnc3sccc23)cc1 | i | i | i | 17* | i | 2.5%* | i | i | i
O=[N+]([O-])c1ccc(-c2ccc(/C=N/Nc3nc(N4CCCCC4)nc(N4CCCCC4)n3)o2)cc1 | · | i | · | · | i | · | · | · | ·
CC1(C)c2ccccc2-c2nc3ccccc3cc2C1O (centres undefined) | i | i | i | 9.6* | i | i | i | i | i
SMILES | MrgX1 agonist | RGS4 inh | MrgX1 antagonist | MrgX1 PAM | RGS4 pot | MrgX1 allo conf | HEK293 Ca flux | HEK293 Ca counter | HEK293 Ca cntr2 | others
O=C(Cn1cc2c(n1)CCCC2)Nc1ccccc1Cl | i | i | i | 13* | i | i | i | i | 86*
CCNc1nc2[nH]c(=O)c3c(c2s1)OC(N)=C(C#N)C3c1ccc(C)cc1 (centres undefined) | i | i | i | 16* | i | i | i | i | 51*
COc1ccc(NC(=O)CN2CCN(c3ccc(F)cc3)CC2)cc1 | i | i | i | i | i | · | · | · | ·
COC1(c2cc(-c3ccccc3)nc(N)n2)CCCCC1 | i | i | i | 31* | i | 28%* | i | i | i
Cc1sc2ncnc(NCC3(N4CCOCC4)CCCCC3)c2c1C | i | i | i | i | i | · | · | · | ·
Cc1cccc(NC(=S)NC(=O)/C=C/c2ccco2)n1 | i | i | i | 25* | i | 4.6%* | i | i | i
Cc1cc(NCCN2CCOCC2)n2c(nc3ccccc32)c1C#N | i | i | i | i | i | · | · | · | ·
O=C(Cn1cc2c(n1)CCCCC2)Nc1ccccc1Cl | i | i | i | 8* | i | i | i | i | i
CCCn1nc2cc(C(=O)NCc3ccc(OC)cc3)ccc2c1OCC | i | i | -5* | i | i | · | i | i | i | MrgX1 antag conf=i
Cc1nc(Oc2ccccc2)c2ccsc2n1 | i | i | i | 9.8* | i | 4.8%* | i | i | i
COc1cc(C(=O)Nc2nnc(SC)s2)c([N+](=O)[O-])cc1OC | i | i | i | i | i | · | · | · | ·
